Experiment [1] concerns the target Carbonic anhydrase 4 (Homo sapiens) (UniProt P22748). As to the kind of experiment: Binding affinity to human CA4 by phenol red dye based stopped flow CO2 hydration assay. The following applies: filed as activator. A digest of the protocol: (§1)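 Purified recombinant human CA isoforms. CA-catalysed CO2 hydration was followed by stopped-flow with phenol red at 557 nm, taking initial rates over 10–100 s from at least six traces of the first 5–10% of reaction. Uncatalysed rates were subtracted. Activator stocks were 0.1 mM in deionised water, diluted down to 0.1 nM in assay buffer. K_A came from non-linear least-squares Michaelis–Menten fitting.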

For experiment [2], the target named is T1, Amine oxidase [flavin-containing] A (Homo sapiens, UniProt P21397).
T1 sequence (P21397 whole entry): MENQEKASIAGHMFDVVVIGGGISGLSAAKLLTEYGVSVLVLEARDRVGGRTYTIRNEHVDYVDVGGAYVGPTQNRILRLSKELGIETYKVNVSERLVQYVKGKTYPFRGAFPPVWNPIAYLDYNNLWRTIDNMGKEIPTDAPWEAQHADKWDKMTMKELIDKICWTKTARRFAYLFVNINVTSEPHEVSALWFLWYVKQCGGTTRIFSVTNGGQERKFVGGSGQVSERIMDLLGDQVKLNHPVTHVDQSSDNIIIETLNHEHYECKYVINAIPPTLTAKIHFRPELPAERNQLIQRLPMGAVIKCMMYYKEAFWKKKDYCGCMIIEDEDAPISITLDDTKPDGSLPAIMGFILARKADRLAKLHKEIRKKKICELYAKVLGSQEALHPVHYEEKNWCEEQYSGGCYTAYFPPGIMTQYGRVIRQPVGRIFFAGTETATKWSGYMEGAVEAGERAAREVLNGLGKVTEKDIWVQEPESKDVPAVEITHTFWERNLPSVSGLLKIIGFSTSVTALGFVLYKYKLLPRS
As to the kind of experiment: Inhibition of human recombinant MAO-A assessed as inhibition of 4-hydroxyquinoline formation using kynuramine as substrate by fluorescence spectrophotometry analysis. A digest of the protocol:
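Recombinant human MAO-A with kynuramine as substrate. The 4-hydroxyquinoline product was quantified by fluorescence spectrophotometry, and IC50 values were determined.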

The subject of experiment [3] is Mus musculus. As to the kind of experiment: Pro-cognitive activity in C57Bl6 mouse assessed as attenuation of long-term memory deficit by measuring increase in exploration time for novel object at 50 nmol/uL, icv measured after 24 hrs by novel object recognition test. The format is functional, organism-based. A digest of the protocol: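 Male adult C57Bl6 mice (8–9 weeks), lateral-ventricle cannula implanted one week before. 10-min habituation to empty open-field arena; 24 h later, 5-min acquisition with two identical objects, followed immediately by 5 µL i.c.v. infusion at 1 µL/min. 5-min retention test 24 h after acquisition with one familiar and one novel object; percentage exploration time per object, two-way ANOVA with Bonferroni.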

For experiment [4], the target named is Carbonic anhydrase 2 (Homo sapiens) (UniProt P00918). As to the kind of experiment: Binding affinity to human CA2 by phenol red dye based stopped flow CO2 hydration assay. In outline: as §1
For experiment [5], the system named is Mus musculus. As to the kind of experiment: Pro-cognitive activity in C57Bl6 mouse assessed as attenuation of long-term memory deficit by measuring increase in exploration time for novel juvenile at 50 nmol/uL, icv measured after 48 hrs by novel object recognition test. Format: functional, organism-based. In outline: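 Male adult C57Bl6 mice (8–9 weeks), lateral-ventricle cannula implanted 7 days earlier. Social recognition: 10-min habituation to arena with two empty cups; 24 h later 10-min acquisition with an unfamiliar juvenile (3–4 weeks) under one wire cup. Immediately after, 5 µL i.c.v. infusion at 1 µL/min. Retention at 48 h with familiar and novel juvenile; percentage time exploring each cup (snout-to-cup contact).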

The test system of experiment [6] is Mus musculus. The experiment is described as follows: Pro-cognitive activity in C57Bl6 mouse assessed as attenuation of long-term memory deficit by measuring increase in exploration time for novel juvenile by measuring discrimination index at 25 nmol/uL, icv measured after 48 hrs by novel object recognition test. Format: functional. A digest of the protocol:
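Social recognition in adult male C57Bl6 mice with intracerebroventricular cannulae. Habituation was 10 min with two empty cups. Twenty-four hours later, a novel 3–4-week-old juvenile was placed under one cup for 10 min of exploration, followed immediately by a 5 µL infusion at 1 µL/min. Retention 48 h later offered familiar versus novel juvenile, scoring snout-to-cup contact. DI = (tN−tF)/(tN+tF).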

Calls of active or inactive are those of the source. The calls are words filed in the database; no cut-off is given here.

A word on the IC50: it is the concentration that gives 50% inhibition.

Chain of Carbonic anhydrase 4 (Homo sapiens) (P22748 whole entry, canonical isoform): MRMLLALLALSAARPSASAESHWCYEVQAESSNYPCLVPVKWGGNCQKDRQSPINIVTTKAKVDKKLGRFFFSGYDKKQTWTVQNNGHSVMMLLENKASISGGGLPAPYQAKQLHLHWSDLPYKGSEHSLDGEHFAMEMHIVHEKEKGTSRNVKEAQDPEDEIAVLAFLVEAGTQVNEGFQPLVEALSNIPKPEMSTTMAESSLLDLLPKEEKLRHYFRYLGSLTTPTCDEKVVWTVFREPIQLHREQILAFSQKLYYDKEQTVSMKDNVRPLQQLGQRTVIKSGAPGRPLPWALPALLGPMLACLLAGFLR

`CC(N)CSc1ccccc1` (stereo unspecified): the Ka in experiment [1] is 7.1 µM; in experiment [4], above 100 µM. Moreover, the IC50 in experiment [2] was determined as 4.72 µM. Also, the outcome with Mus musculus [3] and in the experiment with Mus musculus [5] was Active. Also, the Activity_index in the experiment with Mus musculus [6] came out at 0.038.

The values above are taken from ChEMBL document CHEMBL5247599, “New β-arylchalcogeno amines with procognitive properties targeting Carbonic Anhydrases and Monoamine Oxidases” (Eur J Med Chem, 2022).
